Data set [1] deals with T1, Lysosomal acid glucosylceramidase (Homo sapiens, UniProt P04062, N409S). Description: (§1) Inhibition of glucocerebrosidase N370S mutant in spleen homogenates of patient with Gaucher disease using resorufin-beta-D-glucopyranoside as substrate after 20 mins fluorescence assay. It is filed as tissue-based.
The test system of data set [2] is T2, Lysosomal acid glucosylceramidase (Homo sapiens), P04062 [N409S].
T2 sequence (whole entry): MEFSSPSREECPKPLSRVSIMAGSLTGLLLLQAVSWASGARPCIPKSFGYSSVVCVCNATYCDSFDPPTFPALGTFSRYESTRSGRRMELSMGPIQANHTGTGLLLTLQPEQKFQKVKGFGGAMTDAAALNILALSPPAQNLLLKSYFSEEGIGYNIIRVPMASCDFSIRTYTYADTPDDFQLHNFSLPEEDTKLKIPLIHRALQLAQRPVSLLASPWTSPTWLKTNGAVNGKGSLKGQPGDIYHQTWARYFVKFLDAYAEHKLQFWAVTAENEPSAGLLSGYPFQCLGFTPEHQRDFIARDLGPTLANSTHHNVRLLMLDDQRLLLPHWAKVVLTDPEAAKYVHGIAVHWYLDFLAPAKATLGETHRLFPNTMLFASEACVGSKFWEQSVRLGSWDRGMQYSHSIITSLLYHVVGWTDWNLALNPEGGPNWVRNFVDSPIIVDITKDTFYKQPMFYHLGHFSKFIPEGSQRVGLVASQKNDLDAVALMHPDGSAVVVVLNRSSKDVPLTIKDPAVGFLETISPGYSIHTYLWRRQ
As to the kind of experiment: Induction of glucocerebrosidase N370S mutant translocation in fibroblasts of patient with Gaucher disease assessed as co-localization of LAMP-1 in lysosomes at 1 uM after 5 days by laser scanning confocal microscopic analysis. In a few lines:
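Gaucher patient fibroblasts on chamber slides, treated 5 days with compound. Cells fixed in 3% paraformaldehyde and permeabilized with 0.1% Triton-X. Stained with anti-LAMP-1 (1:100) and anti-GCase R386 (1:500), then Alexa-488/555 secondaries and DAPI. Imaged by confocal laser scanning at identical laser settings; collapsed z-stacks.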

The nature of data set [3]: Plasma concentration in C57BL/6 mouse at 30 mg/kg, ip after 24 hrs. It is filed as ADME, organism-based. Set-up: dose 30 mg/kg, route intraperitoneal. In a few lines: (§2)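 Male C57BL/6 mice (20-21 g), single IP dose of 30 mg/kg at 3 mg/mL, 10 mL/kg, in 5% DMAC/5% Solutol HS 15/90% 10 mM pH 7.4 phosphate buffer; n=3 per time point. Retro-orbital blood into K2EDTA under isoflurane, pre-dose to 24 h. Plasma protein-precipitated with acetonitrile containing testosterone internal standard; LC-MS/MS positive ESI MRM; calibration 1.00-10000 ng/mL.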

Data set [4] relates to Mus musculus. Description: Cmax in C57BL/6 mouse at 30 mg/kg, ip after 24 hrs. It is filed as ADME, organism-based. Set-up: dose 30 mg/kg, route intraperitoneal. Particulars: in vivo. In a few lines: as §2
Data set [5] in a line: Plasma concentration in C57BL/6 mouse at 30 mg/kg, ip after 1 hr. The class given is ADME, organism-based. Set-up: dose 30 mg/kg, route intraperitoneal. The method, boiled down: as §2
Data set [6] is described as follows: Plasma concentration in C57BL/6 mouse at 30 mg/kg, ip after 0.5 hrs. The class given is ADME, organism-based. On the set-up: dose 30 mg/kg, route intraperitoneal. In a few lines: as §2
Data set [7] deals with Mus musculus. Description: AUClast in C57BL/6 mouse at 30 mg/kg, ip after 24 hrs. It is filed as ADME, organism-based, Plasma. Set-up: time < 24 hr, dose 30 mg/kg, route intraperitoneal. Particulars: in vivo. The method, boiled down:
as §2

For data set [8], the system named is Mus musculus. Description: Half life in C57BL/6 mouse at 30 mg/kg, ip after 24 hrs. On the set-up: dose 30 mg/kg, route intraperitoneal. To be noted: in vivo. It is filed as ADME, organism-based. The method, boiled down:
as §2

Data set [9] concerns the target T1, Lysosomal acid glucosylceramidase. Description: Inhibition of glucocerebrosidase N370S mutant in spleen homogenates of patient with Gaucher disease using resorufin-beta-D-glucopyranoside as substrate after 60 mins fluorescence assay. The class given is tissue-based.
Data set [10] relates to Mus musculus. As to the kind of experiment: Tmax in C57BL/6 mouse at 30 mg/kg, ip after 24 hrs. Particulars: in vivo. The class given is ADME, organism-based. Set-up: dose 30 mg/kg, route intraperitoneal. The method, boiled down: as §2
The test system of data set [11] is Mus musculus. Description: AUC (infinity) in C57BL/6 mouse at 30 mg/kg, ip after 24 hrs. The class given is ADME, organism-based, Plasma. On the set-up: time infinity, dose 30 mg/kg, route intraperitoneal. Particulars: in vivo. The method, boiled down: as §2
A short description of data set [12]: Plasma concentration in C57BL/6 mouse at 30 mg/kg, ip after 4 hrs. It is filed as ADME, organism-based. Set-up: dose 30 mg/kg, route intraperitoneal. In a few lines: as §2
The nature of data set [13]: Plasma concentration in C57BL/6 mouse at 30 mg/kg, ip after 2 hrs. The class given is ADME, organism-based. Set-up: dose 30 mg/kg, route intraperitoneal. The method, boiled down:
as §2

A short description of data set [14]: Plasma concentration in C57BL/6 mouse at 30 mg/kg, ip after 0.083 hrs. It is filed as ADME, organism-based. Set-up: dose 30 mg/kg, route intraperitoneal. The method, boiled down:
as §2

Data set [15] in a line: Plasma concentration in C57BL/6 mouse at 30 mg/kg, ip after 12 hrs. The class given is ADME, organism-based. Set-up: dose 30 mg/kg, route intraperitoneal. In a few lines:
as §2

Data set [16] can be described thus: Plasma concentration in C57BL/6 mouse at 30 mg/kg, ip after 0.25 hrs. The class given is ADME, organism-based. Set-up: dose 30 mg/kg, route intraperitoneal. In a few lines: as §2
Data set [17] can be described thus: Plasma concentration in C57BL/6 mouse at 30 mg/kg, ip after 8 hrs. The class given is ADME, organism-based. On the set-up: dose 30 mg/kg, route intraperitoneal. In a few lines:
as §2

The subject of data set [18] is T2, Lysosomal acid glucosylceramidase (Homo sapiens), P04062 [N409S]. The data set is described as §1. The class given is tissue-based.
Data set [19] concerns the target Somatostatin receptor type 4 (Homo sapiens, UniProt P31391). Description: Binding affinity to human SST4 receptor.

Active and inactive are the calls of the source. No cut-off for these calls is given here.

Sequence of Somatostatin receptor type 4 (P31391 whole entry): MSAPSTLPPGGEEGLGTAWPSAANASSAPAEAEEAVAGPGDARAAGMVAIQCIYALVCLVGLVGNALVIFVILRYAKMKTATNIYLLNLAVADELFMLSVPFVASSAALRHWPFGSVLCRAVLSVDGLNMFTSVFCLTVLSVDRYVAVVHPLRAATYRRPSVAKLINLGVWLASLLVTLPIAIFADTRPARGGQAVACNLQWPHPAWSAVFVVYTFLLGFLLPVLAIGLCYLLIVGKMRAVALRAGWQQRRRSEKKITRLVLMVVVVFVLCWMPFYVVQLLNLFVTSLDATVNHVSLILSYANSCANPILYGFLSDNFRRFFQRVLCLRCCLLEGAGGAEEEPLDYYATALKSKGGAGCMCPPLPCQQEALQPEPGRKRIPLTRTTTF

One may read the IC50 as the concentration needed to halve the response being measured. The low end stands for greater potency, the high end for weaker potency. In the case of `O=C(NCCCc1c[nH]cn1)NCCCN(Cc1ccc(Cl)c(Cl)c1)c1ccc(Br)cn1`, the IC50 in [1] amounted to 0.6 µM.

With `S=C(NCCCc1cnc[nH]1)NCCCN(CCc1ccccc1)c1ccc(Br)cn1`, the IC50 in data set [1] was found to be 2.8 µM.

In [1], `S=C(NCCCc1cnc[nH]1)NCCCN(Cc1ccc(Cl)cc1)c1ccc(-c2ccccc2)cn1` came in with a half-inhibitory concentration (IC50) of 1.3 µM.

What is called Cmax is the maximum level reached in the sampled fluid or tissue. One may read the Tmax as the time at which the peak concentration occurs. What is called AUC is concentration integrated over time. A low value points to less exposure. For `S=C(NCCCc1c[nH]cn1)NCCCN(Cc1ccc(Cl)c(Cl)c1)c1ccc(Br)cn1`, the outcome in [2] was Active. The same molecule yielded a concentration at 24 h in [3] of 0.02 µM. For the same molecule, the maximum concentration (Cmax) in the data set with Mus musculus [4] was 3.553 µg/mL. This molecule registered a concentration at 1 h in [5] of 6.39 µM. The IC50 in data set [1] is 0.6 µM; in data set [9] it was 0.58 µM. Also, in data set [6], the concentration at 0.5 h came out at 4.84 µM. In the data set on Mus musculus [7], this molecule had an AUClast of 20.6 µg·h/mL. In the data set with Mus musculus [8], the t1/2 came out at 2.57 h. Moreover, the Tmax in the data set with Mus musculus [10] was determined as 1 h. The AUC in the data set with Mus musculus [11] came to 20.7 µg·h/mL. Further, in data set [12], the concentration at 4 h turned out to be 4.29 µM. The molecule further registered a concentration at 2 h in [13] of 6.17 µM. Further, in data set [14], the concentration at 0.083 h came to 3.03 µM. Also, the concentration at 12 h in data set [15] stood at 0.2 µM. Also, the concentration at 0.25 h in [16] was found to be 4.24 µM. The molecule further returned a concentration at 8 h in data set [17] of 1.35 µM.

The molecule `S=C(NCCCc1c[nH]cn1)NCCCN(Cc1ccc(Cl)c(Cl)c1)c1ccccn1` showed a 50% inhibitory concentration (IC50) in data set [1] of 7.3 µM.

For the molecule `CCCCNC(=S)NCCCN(Cc1ccc(Cl)c(Cl)c1)c1ccc(Br)cn1`, the inhibition entry in data set [18] is “inactive”.

The term Ki denotes a measure of affinity in units of concentration, obtained from inhibition or displacement. Lower therefore signals tighter binding. In data set [1], `CN(CCCN(Cc1ccc(Cl)cc1)c1ccc(Br)cn1)C(=S)NCCCc1cnc[nH]1` returned a 50% inhibitory concentration (IC50) of 2.8 µM. For the same molecule, the affinity in [19], expressed as Ki, was 0.019 µM.

For `CC(=O)NCCCNC(=S)NCCCN(Cc1ccc(Cl)cc1)c1ccc(Br)cn1`, the inhibition entry in [18] is “inactive”.

For `S=C(NCCCc1c[nH]cn1)NCCN(Cc1ccc(Cl)c(Cl)c1)c1ccc(Br)cn1`, the IC50 in data set [1] was 2.1 µM.

For the molecule `S=C(NCCCc1cnc[nH]1)NCCCN(CCc1ccc(Cl)cc1)c1ccc(Br)cn1`, the IC50 in [1] worked out at 2 µM.

On to `S=C(NCCCN(Cc1ccc(Cl)c(Cl)c1)c1ccc(Br)cn1)NCCc1c[nH]cn1`, for which inhibition in data set [1] was half-maximal at 18.3 µM (IC50).

In the case of `S=C(NCCCc1c[nH]cn1)NCCCN(Cc1ccccc1)c1ccc(Br)cn1`, the midpoint of inhibition in data set [1], the IC50, lay at 5.8 µM.

The molecule `O=C(NCCCc1cnc[nH]1)NCCCN(Cc1ccc(Cl)cc1)c1ccc(Br)cn1` displayed a half-inhibitory concentration (IC50) in data set [1] of 1 µM.

Turning to `S=C(NCCCc1cnc[nH]1)NCCCN(Cc1ccc(Cl)cc1)c1ccc(Br)cc1`, the outcome in data set [2] was Active. Moreover, 1.3 µM corresponded to half-maximal inhibition in data set [1] (IC50). Also, the inhibitory constant (Ki) in [19] was 0.16 µM.

For the molecule `S=C(NCCCCN(Cc1ccc(Cl)cc1)c1ccc(Br)cn1)NCCCc1cnc[nH]1`, inhibition in data set [1] was half-maximal at 0.8 µM (IC50).

In the case of `S=C(NCCCNc1ccc(Br)cn1)NCCCc1c[nH]cn1`, the midpoint of inhibition in data set [1], the IC50, lay at 46 µM. This molecule also returned a Ki in data set [19] of 0.69 µM.

As for `CCCCN(CCCNC(=S)NCCCc1c[nH]cn1)c1ccc(Br)cn1`, inhibition in data set [1] was half-maximal at 8.2 µM (IC50).

Consider `OC[C@H]1CNC[C@@H](O)[C@@H]1O`, for which, in [2], the result was Active.

As for `S=C(NCCCc1c[nH]cn1)NCCCN(Cc1ccc(Cl)cc1)c1ccc(Br)cn1`, in [1], the concentration for half-maximal inhibition (IC50) was 1.2 µM.

The molecule `NCCCNC(=S)NCCCN(Cc1ccc(Cl)cc1)c1ccc(Br)cn1` showed an IC50 in data set [1] of 45 µM.

Consider `CN(CCCc1cnc[nH]1)C(=S)NCCCN(Cc1ccc(Cl)cc1)c1ccc(Br)cn1`, for which it took 18 µM to reach half-maximal inhibition in [1] (IC50). The molecule also registered a Ki in data set [19] of 0.026 µM.

With `S=C(NCCCc1cnc[nH]1)NCCCN(Cc1ccc(Cl)cc1)c1cc(-c2ccccc2)ccn1`, 4 µM corresponded to half-maximal inhibition in data set [1] (IC50).

Values taken from ChEMBL document CHEMBL3217744, “Non-iminosugar glucocerebrosidase small molecule chaperones” (Medchemcomm, 2012).
